ChEMBL document CHEMBL1127544, “A new series of photoactivatable and iodinatable linear vasopressin antagonists” (J Med Chem, 1994)

Legend:
[1] = target: T1, Oxytocin receptor (Rattus norvegicus, UniProt P70536); test: Tested for inhibition constant at OT receptor of rat mammary glands
T1 sequence (P70536 whole entry): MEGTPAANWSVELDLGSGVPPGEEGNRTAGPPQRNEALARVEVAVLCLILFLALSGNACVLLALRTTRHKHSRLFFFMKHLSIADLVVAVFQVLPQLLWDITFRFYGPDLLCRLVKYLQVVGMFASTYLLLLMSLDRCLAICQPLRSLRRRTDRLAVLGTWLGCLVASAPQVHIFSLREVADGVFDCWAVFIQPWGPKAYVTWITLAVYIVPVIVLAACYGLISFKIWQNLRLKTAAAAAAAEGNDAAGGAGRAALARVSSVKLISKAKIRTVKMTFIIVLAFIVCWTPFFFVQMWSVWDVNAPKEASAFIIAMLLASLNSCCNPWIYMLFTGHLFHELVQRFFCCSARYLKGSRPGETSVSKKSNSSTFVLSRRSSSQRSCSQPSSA
Method in brief: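 Rat mammary gland membranes (female rat), 2 or 5 μg/assay, 45 min at 30 °C in 50 mM Tris-HCl pH 7.4, 5 mM MgCl2, 1 mg/mL BSA. Competition against 60 pM [125I]d(CH2)5[Tyr(Me)2,Thr4,Orn8,Tyr-NH2 9]VT. Nonspecific binding with 1 μM oxytocin. Filtration over GF/C. Triplicate determinations.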

[2] = target: T2, Vasopressin V1a receptor (Rattus norvegicus, UniProt P30560); test: Tested for dissociation constant at V1a receptor of rat liver membrane
Method in brief: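 Saturation binding of the 125I-labeled azido analogues on rat liver membranes (5 μg), rising labeled-ligand concentrations, run as the competition protocol (45 min, 30 °C, Tris-HCl pH 7.4, MgCl2, BSA, filtration). Nonspecific binding with 250-fold excess of the matching unlabeled analogue. Kd from Scatchard plot. Triplicate values, three independent experiments.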

[3] = target: T2, Vasopressin V1a receptor; test: Inhibition constant for V1a receptor of rat liver membrane
Method in brief: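 Competition binding on rat liver membranes (male rat), 5 or 10 μg/assay, 45 min at 30 °C in the dark. Unlabeled peptide 10^-11 to 10^-7 or 10^-6 M against 60 pM [125I]Phaa-D-Tyr(Me)-Phe-Gln-Asn-Arg-Pro-Arg-Tyr-NH2. Nonspecific binding with 1 μM vasopressin. Separation by GF/C filtration. Ki = IC50 × Kd/(Kd + [tracer]), tracer Kd 0.06 nM. Triplicates.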

[4] = target: T2, Vasopressin V1a receptor; test: Tested for inhibition constant determined from vasopressin induced inositol phosphates accumulation performed on WRK1 cell line of V1a receptor subtype; assay type: cell-based
Method in brief: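 WRK1 cells prelabeled 3 days with myo-[3H]inositol (2 μCi/mL), then serum-starved 30 min. Preincubated 15 min at 37 °C in PBS with 10 mM LiCl, 1 mg/mL BSA and analogue, then 3 nM AVP or vehicle for 6 min. Stopped with perchloric acid. Total inositol phosphates separated on Dowex. Ki act derived from the antagonism curves. At least three experiments in duplicate.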

[5] = target: Vasopressin V2 receptor (Rattus norvegicus, UniProt Q00788); test: Tested for inhibition constant at V2 receptor of rat kidney membrane
Method in brief: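 Rat renal medullary membranes (male rat, freshly prepared), 28.5 μg/assay, 45 min at 30 °C in 50 mM Tris-HCl pH 7.4, 5 mM MgCl2, 1 mg/mL BSA. Competition against 10^-9 M [3H]AVP. Nonspecific binding with 1 μM vasopressin. Filtration over GF/C. Triplicate determinations.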

Chain of Vasopressin V2 receptor (Q00788 whole entry): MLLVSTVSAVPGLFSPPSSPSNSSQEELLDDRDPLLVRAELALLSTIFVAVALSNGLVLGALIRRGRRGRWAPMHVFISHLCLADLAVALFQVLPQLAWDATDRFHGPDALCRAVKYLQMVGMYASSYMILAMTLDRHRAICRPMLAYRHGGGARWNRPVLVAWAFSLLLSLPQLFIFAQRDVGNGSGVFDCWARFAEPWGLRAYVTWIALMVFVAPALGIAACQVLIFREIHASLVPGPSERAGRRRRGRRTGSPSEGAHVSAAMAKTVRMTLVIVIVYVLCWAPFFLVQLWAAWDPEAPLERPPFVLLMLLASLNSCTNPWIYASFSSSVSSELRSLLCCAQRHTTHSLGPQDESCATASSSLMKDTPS
T2 sequence (P30560 whole entry): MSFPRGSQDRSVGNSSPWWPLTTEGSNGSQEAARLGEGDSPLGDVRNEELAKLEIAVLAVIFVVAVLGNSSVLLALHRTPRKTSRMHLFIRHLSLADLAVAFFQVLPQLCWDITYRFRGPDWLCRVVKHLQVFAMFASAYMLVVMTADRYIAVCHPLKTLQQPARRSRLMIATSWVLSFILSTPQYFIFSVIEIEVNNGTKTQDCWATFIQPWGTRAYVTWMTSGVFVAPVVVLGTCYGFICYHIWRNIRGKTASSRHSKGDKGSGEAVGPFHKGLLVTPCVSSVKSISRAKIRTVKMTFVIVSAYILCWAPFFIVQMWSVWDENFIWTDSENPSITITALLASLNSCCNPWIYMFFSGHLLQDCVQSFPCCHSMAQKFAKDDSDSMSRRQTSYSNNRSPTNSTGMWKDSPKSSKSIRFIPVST

| Compound | Ki [1] [pM] | Kd [2] [pM] | Ki [3] [pM] | Ki [4] [pM] | Ki [5] [pM] |
| --- | --- | --- | --- | --- | --- |
| COc1ccc(C[C@@H](NC(=O)CCc2ccc(N=[N+]=[N-])cc2)C(=O)N[C@@H](Cc2ccccc2)C(=O)N[C@@H](CCC(N)=O)C(=O)N[C@@H](CC(N)=O)C(=O)N[C@@H](CCCN=C(N)N)C(=O)N2CCC[C@H]2C(=O)N[C@@H](CCCN=C(N)N)C(=O)N[C@@H](Cc2ccc(O)cc2)C(N)=O)cc1 (stereo in doubt; 20) | 37700 | 190 | 470 | 110 | 1600 |
| COc1ccc(C[C@@H](NC(=O)Cc2ccc(N=[N+]=[N-])cc2)C(=O)N[C@@H](Cc2ccccc2)C(=O)N[C@@H](CCC(N)=O)C(=O)N[C@@H](CC(N)=O)C(=O)N[C@@H](CCCNC(=N)N)C(=O)N2CCC[C@H]2C(=O)N[C@@H](CCCNC(=N)N)C(=O)N[C@@H](Cc2ccc(O)cc2)C(N)=O)cc1 (stereo in doubt; 18) | 4800 | 150 | 590 | 200 | 8000 |
| COc1ccc(C[C@@H](NC(=O)CCCc2ccc(N=[N+]=[N-])cc2)C(=O)N[C@@H](Cc2ccccc2)C(=O)N[C@@H](CCC(N)=O)C(=O)N[C@@H](CC(N)=O)C(=O)N[C@@H](CCCN=C(N)N)C(=O)N2CCC[C@H]2C(=O)N[C@@H](CCCN=C(N)N)C(=O)N[C@@H](Cc2ccc(O)cc2)C(N)=O)cc1 (stereo in doubt; 17) | – | – | 40 | – | – |
| COc1ccc(C[C@@H](NC(=O)Cc2ccc(N=[N+]=[N-])cc2)C(=O)N[C@@H](Cc2ccccc2)C(=O)N[C@@H](CCC(N)=O)C(=O)N[C@@H](CC(N)=O)C(=O)N[C@@H](CCCNC(=N)N)C(=O)N2CCC[C@H]2C(=O)N[C@@H](CCCNC(=N)N)C(=O)N[C@@H](Cc2ccc(O)cc2)C(N)=O)cc1 (stereo in doubt; 13) | – | – | 120 | – | – |
| COc1ccc(C[C@@H](NC(=O)CCc2cccc(N=[N+]=[N-])c2)C(=O)N[C@@H](Cc2ccccc2)C(=O)N[C@@H](CCC(N)=O)C(=O)N[C@@H](CC(N)=O)C(=O)N[C@@H](CCCNC(=N)N)C(=O)N2CCC[C@H]2C(=O)N[C@@H](CCCNC(=N)N)C(=O)N[C@@H](Cc2ccc(O)cc2)C(N)=O)cc1 (stereo in doubt; 21) | 1400 | 54 | 270 | 130 | 16000 |
| COc1ccc(C[C@@H](NC(=O)CCc2ccc(N=[N+]=[N-])cc2)C(=O)N[C@@H](Cc2ccccc2)C(=O)N[C@@H](CCC(N)=O)C(=O)N[C@@H](CC(N)=O)C(=O)N[C@@H](CCCN=C(N)N)C(=O)N2CCC[C@H]2C(=O)N[C@@H](CCCN=C(N)N)C(=O)N[C@@H](Cc2ccc(O)cc2)C(N)=O)cc1 (stereo in doubt; 15) | – | – | 200 | – | – |
| COc1ccc(C[C@@H](NC(=O)Cc2cccc(N=[N+]=[N-])c2)C(=O)N[C@@H](Cc2ccccc2)C(=O)N[C@@H](CCC(N)=O)C(=O)N[C@@H](CC(N)=O)C(=O)N[C@@H](CCCNC(=N)N)C(=O)N2CCC[C@H]2C(=O)N[C@@H](CCCNC(=N)N)C(=O)N[C@@H](Cc2ccc(O)cc2)C(N)=O)cc1 (stereo in doubt; 14) | – | – | 310 | – | – |
| COc1ccc(C[C@@H](NC(=O)CCc2cccc(N=[N+]=[N-])c2)C(=O)N[C@@H](Cc2ccccc2)C(=O)N[C@@H](CCC(N)=O)C(=O)N[C@@H](CC(N)=O)C(=O)N[C@@H](CCCNC(=N)N)C(=O)N2CCC[C@H]2C(=O)N[C@@H](CCCNC(=N)N)C(=O)N[C@@H](Cc2ccc(O)cc2)C(N)=O)cc1 (stereo in doubt; 16) | – | – | 160 | – | – |
| COc1ccc(C[C@@H](NC(=O)CCCc2ccc(N=[N+]=[N-])cc2)C(=O)N[C@@H](Cc2ccccc2)C(=O)N[C@@H](CCC(N)=O)C(=O)N[C@@H](CC(N)=O)C(=O)N[C@@H](CCCN=C(N)N)C(=O)N2CCC[C@H]2C(=O)N[C@@H](CCCN=C(N)N)C(=O)N[C@@H](Cc2ccc(O)cc2)C(N)=O)cc1 (stereo in doubt; 22) | 18000 | – | – | – | – |
| COc1ccc(C[C@@H](NC(=O)c2cccc(N=[N+]=[N-])c2)C(=O)N[C@@H](Cc2ccccc2)C(=O)N[C@@H](CCC(N)=O)C(=O)N[C@@H](CC(N)=O)C(=O)N[C@@H](CCCN=C(N)N)C(=O)N2CCC[C@H]2C(=O)N[C@@H](CCCN=C(N)N)C(=O)N[C@@H](Cc2ccc(O)cc2)C(N)=O)cc1 | – | – | 17800 | – | – |
| COc1ccc(C[C@@H](NC(=O)Cc2cccc(N=[N+]=[N-])c2)C(=O)N[C@@H](Cc2ccccc2)C(=O)N[C@@H](CCC(N)=O)C(=O)N[C@@H](CC(N)=O)C(=O)N[C@@H](CCCNC(=N)N)C(=O)N2CCC[C@H]2C(=O)N[C@@H](CCCNC(=N)N)C(=O)N[C@@H](Cc2ccc(O)cc2)C(N)=O)cc1 (stereo in doubt; 19) | 650 | – | 1100 | 240 | 10000 |
| COc1ccc(C[C@@H](NC(=O)c2ccc(N=[N+]=[N-])cc2)C(=O)N[C@@H](Cc2ccccc2)C(=O)N[C@@H](CCC(N)=O)C(=O)N[C@@H](CC(N)=O)C(=O)N[C@@H](CCCNC(=N)N)C(=O)N2CCC[C@H]2C(=O)N[C@@H](CCCNC(=N)N)C(=O)N[C@@H](Cc2ccc(O)cc2)C(N)=O)cc1 | – | – | 20000 | – | – |
